Results on eleven compounds are retold here after ChEMBL document CHEMBL1155937, “Substituted 3-((Z)-2-(4-nitrophenyl)-2-(1H-tetrazol-5-yl) vinyl)-4H-chromen-4-ones as novel anti-MRSA agents: synthesis, SAR, and in-vitro assessment” (Bioorg Med Chem Lett, 2008).

Data set [1] can be described thus: pKa of the compound. Type of data set: physicochemical.
In data set [2] the test system is Staphylococcus aureus. Put plainly: Antibacterial activity against methicillin-sensitive Staphylococcus aureus ATCC 13709 Smith after 24 hrs by twofold serial dilution method. Type of data set: functional. Put shortly: (§1)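 CLSI agar-dilution MIC on Mueller Hinton agar with serial twofold drug dilutions. About 10⁴ CFU applied per spot by multipoint inoculator. Incubated at 35 °C and growth scored at 24 h. DMSO served as solvent control. S. aureus ATCC 29213 was the QC strain. Twofold differences were confirmed by a third repetition, and the more frequent result was reported.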

Data set [3] relates to Staphylococcus aureus. Put plainly: Antibacterial activity against methicillin-resistant Staphylococcus aureus 032 after 24 hrs by twofold serial dilution method. Type of data set: functional. In short, it runs like this: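 Agar dilution MIC per CLSI on Mueller Hinton agar with serial twofold drug dilutions. About 10⁴ CFU applied per spot with a multipoint inoculator, incubated at 35 °C, and growth scored at 24 h. DMSO served as solvent control. Twofold discrepancies were confirmed by a third repetition, and the more frequent value was reported.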

Data set [4] has as its system Enterococcus faecalis. Nature of the data set: Antibacterial activity against Enterococcus faecalis ATCC 29212 after 24 hrs by twofold serial dilution method. Type of data set: functional. The settings on record: ATCC 29212, 24 h. Put shortly:
as §1

The test system of data set [5] is Streptococcus pneumoniae. Nature of the data set: Antibacterial activity against Streptococcus pneumoniae ATCC 49619 after 24 hrs by twofold serial dilution method. Type of data set: functional. The note with it: ATCC 49619, 24 h. Put shortly: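 About 10⁴ CFU applied per spot. Incubated at 35 °C in 5% CO₂ and growth scored at 24 h. DMSO served as solvent control. Twofold differences were confirmed by a third repetition.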

The subject of data set [6] is Escherichia coli. Nature of the data set: Antibacterial activity against Escherichia coli ATCC 25922 after 24 hrs by twofold serial dilution method. The settings on record: ATCC 25922, 24 h. Type of data set: functional. In short, it runs like this:
as §1

≈ marks a conversion by molar mass, not a printed value.

With `O=c1c(-c2nnn[nH]2)coc2ccccc12`, the pKa (usually the negative logarithm of the acid dissociation constant) in data set [1] stood at 5.85.
With `O=c1c(/C=C(/c2ccc([N+](=O)[O-])cc2)c2nnn[nH]2)coc2ccc(Br)cc12`, the MIC in data set [2], in data set [3], in data set [4], in data set [5] and in data set [6] was above 32 mg/L throughout.
Consider `Cc1cc2occ(/C=C(/c3ccc([N+](=O)[O-])cc3)c3nnn[nH]3)c(=O)c2cc1Cl`, for which the MIC (as a rule, the lowest concentration found to suppress growth) in data set [2] was 16 mg/L (≈ 39 µM); in data set [3] it was 4 mg/L (≈ 9.76 µM); in data set [4], 16 mg/L (≈ 39 µM); in data set [5], 16 mg/L (≈ 39 µM); in data set [6], above 32 mg/L.
Turning to `O=c1c(/C=C(/c2ccc([N+](=O)[O-])cc2)c2nnn[nH]2)coc2ccc(Cl)cc12`, the MIC in data set [2], in data set [3], in data set [4], in data set [5] and in data set [6] was above 32 mg/L each time.
Turning to `Cc1cc(C)c2occ(/C=C(/c3ccc([N+](=O)[O-])cc3)c3nnn[nH]3)c(=O)c2c1`, the MIC was 8 mg/L (≈ 20.5 µM) in data set [2]; 2 mg/L (≈ 5.14 µM) in data set [3]; 16 mg/L (≈ 41.1 µM) in data set [4]; 16 mg/L (≈ 41.1 µM) in data set [5]; above 32 mg/L in data set [6].
With `O=c1c(/C=C(/c2ccc([N+](=O)[O-])cc2)c2nnn[nH]2)coc2c(Cl)cc(Cl)cc12`, the MIC in data set [2] is 16 mg/L (≈ 37.2 µM); in data set [3], 2 mg/L (≈ 4.65 µM); in data set [4], 8 mg/L (≈ 18.6 µM); in data set [5], 1 mg/L (≈ 2.32 µM); in data set [6], above 32 mg/L.
Consider `Cc1ccc2occ(/C=C(/c3ccc([N+](=O)[O-])cc3)c3nnn[nH]3)c(=O)c2c1`, for which the MIC is 8 mg/L (≈ 21.3 µM) in data set [2]; above 32 mg/L in data set [3]; above 32 mg/L in data set [4]; above 32 mg/L in data set [5]; above 32 mg/L in data set [6].
Turning to `O=c1c(/C=C(/c2ccc([N+](=O)[O-])cc2)c2nnn[nH]2)coc2ccc(F)cc12`, the MIC is 8 mg/L (≈ 21.1 µM) in data set [2]; 0.5 mg/L (≈ 1.32 µM) in data set [3]; 4 mg/L (≈ 10.5 µM) in data set [4]; 0.5 mg/L (≈ 1.32 µM) in data set [5]; above 32 mg/L in data set [6].
Consider `CC1(C)S[C@@H]2[C@H](NC(=O)[C@H](N)c3ccccc3)C(=O)N2[C@H]1C(=O)O` [AMPICILLIN], for which the MIC in data set [2] is 0.25 mg/L (≈ 0.715 µM); in data set [3] it was above 32 mg/L; in data set [4] it was 0.5 mg/L (≈ 1.43 µM); in data set [5], 0.06 mg/L (≈ 0.172 µM); in data set [6] it was above 32 mg/L.
`O=C(O)c1cn(C2CC2)c2cc(N3CCNCC3)c(F)cc2c1=O` [CIPROFLOXACIN]: the MIC in data set [2] is 0.12 mg/L (≈ 0.362 µM); in data set [3] it was above 32 mg/L; in data set [4], 0.5 mg/L (≈ 1.51 µM); in data set [5] it was 2 mg/L (≈ 6.04 µM); in data set [6], above 32 mg/L.
For `CC[C@H]1OC(=O)[C@H](C)[C@@H](O[C@H]2C[C@@](C)(OC)[C@@H](O)[C@H](C)O2)[C@H](C)[C@@H](O[C@@H]2O[C@H](C)C[C@H](N(C)C)[C@H]2O)[C@](C)(O)C[C@@H](C)C(=O)[C@H](C)[C@@H](O)[C@]1(C)O` [ERYTHROMYCIN], the MIC in data set [2] is 0.5 mg/L (≈ 0.681 µM); in data set [3] it was above 32 mg/L; in data set [4], 2 mg/L (≈ 2.73 µM); in data set [5] it was 0.12 mg/L (≈ 0.164 µM); in data set [6], above 32 mg/L.
